Measurements as given in ChEMBL document CHEMBL5712901, “DOT1L inhibition blocks multiple myeloma cell proliferation by suppressing IRF4-MYC signaling” (2019).
Calls of active or inactive are those of the source. The calls are words filed in the database; no cut-off is given here.

What was measured:
RPMI-8226 [1] = test: Induction of cell cycle arrest in human RPMI-8226 cells assessed as decrease in accumulation of cells at S phase at 1 uM for 6 days; assay type: functional, cell-based; settings: time 6.0 day
In short: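 Flow cytometric cell cycle analysis of RPMI-8226 and MM.1S cells treated with 1 μM DOT1L inhibitor or DMSO for 6 days. Sub-G1, G0-G1 and S phase populations scored. Summary is from 3 replications, mean ± SEM.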

MM1.S [2] = test: Induction of apoptosis in human MM1.S cells assessed as early apoptotic cells at 1 uM for 6 days by annexin-V based propidium iodide staining based flow cytometric analysis (reference value: 7.39%); assay type: functional; settings: time 6 day
RPMI-8226 [3] = test: Induction of apoptosis in human RPMI-8226 cells assessed as early apoptotic cells at 1 uM for 3 days by annexin-V based propidium iodide staining based flow cytometric analysis (reference value: 3.02%); assay type: functional; settings: time 3 day
RPMI-8226 [4] = test: Effect on human RPMI-8226 cells assessed as change in KLF2 mRNA level at 1 uM for 3 days by ChIP-qPCR analysis; assay type: functional, cell-based; settings: time 3.0 day
In short: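 ChIP-qPCR for H3K79me2 at IRF4-MYC signaling genes after 1 μM inhibitor or DMSO for 3 days. Signal normalized to input DNA. An intergenic region 28 kb upstream of KLF2 served as negative control. Mean of 3 replications ± SEM.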

RPMI-8226 [5] = test: Upregulation of ANTXR2 gene in human RPMI-8226 cells at 1 uM for 6 days by; assay type: functional, cell-based; settings: time 6.0 day
RPMI-8226 [6] = test: Upregulation of ANXA2R gene in human RPMI-8226 cells at 1 uM for 6 days by; assay type: functional, cell-based; settings: time 6.0 day
RPMI-8226 [7] = test: Upregulation of CCDC74B gene in human RPMI-8226 cells at 1 uM for 6 days by; assay type: functional, cell-based; settings: time 6.0 day
RPMI-8226 [8] = test: Upregulation of CCL2 gene in human RPMI-8226 cells at 1 uM for 6 days by; assay type: functional, cell-based; settings: time 6.0 day
RPMI-8226 [9] = test: Upregulation of CFH gene in human RPMI-8226 cells at 1 uM for 6 days by; assay type: functional, cell-based; settings: time 6.0 day
RPMI-8226 [10] = test: Upregulation of CPQ gene in human RPMI-8226 cells at 1 uM for 6 days by; assay type: functional, cell-based; settings: time 6.0 day
In short: (§1)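 Human myeloma lines RPMI-8226 and MM.1S exposed to 1 μM DOT1L inhibitor, or DMSO, for 6 days. Whole-genome expression profiled on gene expression microarray.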

RPMI-8226 [11] = test: Upregulation of CXCL12 gene in human RPMI-8226 cells at 1 uM for 6 days by; assay type: functional, cell-based; settings: time 6.0 day; in short: as §1
RPMI-8226 [12] = test: Upregulation of FCGR2B gene in human RPMI-8226 cells at 1 uM for 6 days by; assay type: functional, cell-based; settings: time 6.0 day; in short: as §1
RPMI-8226 [13] = test: Upregulation of FNBP1 gene in human RPMI-8226 cells at 1 uM for 6 days by; assay type: functional, cell-based; settings: time 6.0 day
RPMI-8226 [14] = test: Upregulation of HLA-DPB1 gene in human RPMI-8226 cells at 1 uM for 6 days by; assay type: functional, cell-based; settings: time 6.0 day
RPMI-8226 [15] = test: Upregulation of HLA-DQB1 gene in human RPMI-8226 cells at 1 uM for 6 days by; assay type: functional, cell-based; settings: time 6.0 day
RPMI-8226 [16] = test: Upregulation of HLA-DRB1 gene in human RPMI-8226 cells at 1 uM for 6 days by; assay type: functional, cell-based; settings: time 6.0 day
RPMI-8226 [17] = test: Upregulation of IFITM3 gene in human RPMI-8226 cells at 1 uM for 6 days by; assay type: functional, cell-based; settings: time 6.0 day
RPMI-8226 [18] = test: Upregulation of NEURL1B gene in human RPMI-8226 cells at 1 uM for 6 days by; assay type: functional, cell-based; settings: time 6.0 day
RPMI-8226 [19] = test: Upregulation of PTPN13 gene in human RPMI-8226 cells at 1 uM for 6 days by; assay type: functional, cell-based; settings: time 6.0 day
RPMI-8226 [20] = test: Upregulation of PTPRD gene in human RPMI-8226 cells at 1 uM for 6 days by; assay type: functional, cell-based; settings: time 6.0 day
RPMI-8226 [21] = test: Upregulation of RGS1 gene in human RPMI-8226 cells at 1 uM for 6 days by; assay type: functional, cell-based; settings: time 6.0 day
RPMI-8226 [22] = test: Upregulation of RIMBP3 gene in human RPMI-8226 cells at 1 uM for 6 days by; assay type: functional, cell-based; settings: time 6.0 day
RPMI-8226 [23] = test: Upregulation of SERPINB1 gene in human RPMI-8226 cells at 1 uM for 6 days by; assay type: functional, cell-based; settings: time 6.0 day
RPMI-8226 [24] = test: Upregulation of SOAT2 gene in human RPMI-8226 cells at 1 uM for 6 days by; assay type: functional, cell-based; settings: time 6.0 day
RPMI-8226 [25] = test: Upregulation of TP53TG3 gene in human RPMI-8226 cells at 1 uM for 6 days by; assay type: functional, cell-based; settings: time 6.0 day
MM1.S [26] = test: Upregulation of ALPK1 gene in human MM1.S cells at 1 uM for 6 days by; assay type: functional, cell-based; settings: time 6.0 day
MM1.S [27] = test: Upregulation of CAPN2 gene in human MM1.S cells at 1 uM for 6 days by; assay type: functional, cell-based; settings: time 6.0 day
MM1.S [28] = test: Upregulation of CARD6 gene in human MM1.S cells at 1 uM for 6 days by; assay type: functional, cell-based; settings: time 6.0 day
MM1.S [29] = test: Upregulation of CTSH gene in human MM1.S cells at 1 uM for 6 days by; assay type: functional, cell-based; settings: time 6.0 day; in short: as §1
MM1.S [30] = test: Upregulation of EMID1 gene in human MM1.S cells at 1 uM for 6 days by; assay type: functional, cell-based; settings: time 6.0 day; in short: as §1
MM1.S [31] = test: Upregulation of ENC1 gene in human MM1.S cells at 1 uM for 6 days by; assay type: functional, cell-based; settings: time 6.0 day; in short: as §1
MM1.S [32] = test: Upregulation of FBXO2 gene in human MM1.S cells at 1 uM for 6 days by; assay type: functional, cell-based; settings: time 6.0 day; in short: as §1
MM1.S [33] = test: Upregulation of GLYATL1 gene in human MM1.S cells at 1 uM for 6 days by; assay type: functional, cell-based; settings: time 6.0 day; in short: as §1
MM1.S [34] = test: Upregulation of GPD2 gene in human MM1.S cells at 1 uM for 6 days by; assay type: functional, cell-based; settings: time 6.0 day; in short: as §1
MM1.S [35] = test: Upregulation of HLA-DRB1 gene in human MM1.S cells at 1 uM for 6 days by; assay type: functional, cell-based; settings: time 6.0 day
MM1.S [36] = test: Upregulation of HLA-DRB5 gene in human MM1.S cells at 1 uM for 6 days by; assay type: functional, cell-based; settings: time 6.0 day
MM1.S [37] = test: Upregulation of IFITM1 gene in human MM1.S cells at 1 uM for 6 days by; assay type: functional, cell-based; settings: time 6.0 day
MM1.S [38] = test: Upregulation of MYOF gene in human MM1.S cells at 1 uM for 6 days by; assay type: functional, cell-based; settings: time 6.0 day
MM1.S [39] = test: Upregulation of NREP gene in human MM1.S cells at 1 uM for 6 days by; assay type: functional, cell-based; settings: time 6.0 day
MM1.S [40] = test: Upregulation of NRIP1 gene in human MM1.S cells at 1 uM for 6 days by; assay type: functional, cell-based; settings: time 6.0 day
MM1.S [41] = test: Upregulation of PARP8 gene in human MM1.S cells at 1 uM for 6 days by; assay type: functional, cell-based; settings: time 6.0 day
MM1.S [42] = test: Upregulation of PPP1R1C gene in human MM1.S cells at 1 uM for 6 days by; assay type: functional, cell-based; settings: time 6.0 day
MM1.S [43] = test: Upregulation of PRRT2 gene in human MM1.S cells at 1 uM for 6 days by; assay type: functional, cell-based; settings: time 6.0 day
MM1.S [44] = test: Upregulation of RGS1 gene in human MM1.S cells at 1 uM for 6 days by; assay type: functional, cell-based; settings: time 6.0 day
MM1.S [45] = test: Upregulation of SGK1 gene in human MM1.S cells at 1 uM for 6 days by; assay type: functional, cell-based; settings: time 6.0 day
MM1.S [46] = test: Upregulation of TLE1 gene in human MM1.S cells at 1 uM for 6 days by; assay type: functional, cell-based; settings: time 6.0 day
MM1.S [47] = test: Upregulation of TP53I11 gene in human MM1.S cells at 1 uM for 6 days by; assay type: functional, cell-based; settings: time 6.0 day
MM1.S [48] = test: Upregulation of ZSCAN31 gene in human MM1.S cells at 1 uM for 6 days by; assay type: functional, cell-based; settings: time 6.0 day

CC(C)N(C[C@H]1O[C@@H](n2cnc3c(N)ncnc32)[C@H](O)[C@@H]1O)[C@H]1C[C@@H](CCc2nc3cc(C(C)(C)C)ccc3[nH]2)C1 [PINOMETOSTAT]
Activity (RPMI-8226 [1]): Active | Activity (MM1.S [2]): 16.9% | Activity (RPMI-8226 [3]): 7.39% | Activity (RPMI-8226 [4]): Active

CC(C)N(CCCNC(=O)Nc1ccc(C(C)(C)C)cc1)C[C@H]1O[C@@H](n2cc(Br)c3c(N)ncnc32)[C@H](O)[C@@H]1O
Activity (RPMI-8226 [5]): Active | Activity (RPMI-8226 [6]): Active | Activity (RPMI-8226 [7]): Active | Activity (RPMI-8226 [8]): Active | Activity (RPMI-8226 [9]): Active | Activity (RPMI-8226 [10]): Active | Activity (RPMI-8226 [11]): Active | Activity (RPMI-8226 [12]): Active | Activity (RPMI-8226 [13]): Active | Activity (RPMI-8226 [14]): Active | Activity (RPMI-8226 [15]): Active | Activity (RPMI-8226 [16]): Active | Activity (RPMI-8226 [17]): Active | Activity (RPMI-8226 [18]): Active | Activity (RPMI-8226 [19]): Active | Activity (RPMI-8226 [20]): Active | Activity (RPMI-8226 [21]): Active | Activity (RPMI-8226 [22]): Active | Activity (RPMI-8226 [23]): Active | Activity (RPMI-8226 [24]): Active | Activity (RPMI-8226 [25]): Active | Activity (MM1.S [26]): Active | Activity (MM1.S [27]): Active | Activity (MM1.S [28]): Active | Activity (MM1.S [29]): Active | Activity (MM1.S [30]): Active | Activity (MM1.S [31]): Active | Activity (MM1.S [32]): Active | Activity (MM1.S [33]): Active | Activity (MM1.S [34]): Active | Activity (MM1.S [35]): Active | Activity (MM1.S [36]): Active | Activity (MM1.S [37]): Active | Activity (MM1.S [38]): Active | Activity (MM1.S [39]): Active | Activity (MM1.S [40]): Active | Activity (MM1.S [41]): Active | Activity (MM1.S [42]): Active | Activity (MM1.S [43]): Active | Activity (MM1.S [44]): Active | Activity (MM1.S [45]): Active | Activity (MM1.S [46]): Active | Activity (MM1.S [47]): Active | Activity (MM1.S [48]): Active
